Assay results from ChEMBL document CHEMBL1152548, “Structural and biological evaluation of some loloatin C analogues” (Bioorg Med Chem, 2009).
In brackets after ≈: the same amount, converted by molar mass.

How the values were obtained:
[1] = system: Enterococcus faecalis; assay: Antibacterial activity against Enterococcus faecalis ATCC 29212 after 24 to 96 hrs by twofold serial dilution method; assay type: functional
Outline: (§1)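 Strains kept at -70 °C, grown at 30 °C on blood agar and suspended in physiological saline to OD 0.1 at 595 nm. The suspension was diluted 10× and 2 µL added to 100 µL nutrient broth with yeast extract. Peptides came from an ethanol stock (4 g/L), were diluted in water and twofold diluted in broth (64 to 1 mg/L). Plates were incubated at 30 °C for 24–96 h. MIC was the lowest concentration inhibiting growth.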

[2] = system: Staphylococcus epidermidis; assay: Antibacterial activity against Staphylococcus epidermidis ATCC 12228 after 24 to 96 hrs by twofold serial dilution method; assay type: functional; outline: as §1
[3] = system: Staphylococcus aureus; assay: Antibacterial activity against Staphylococcus aureus ATCC 29213 after 24 to 96 hrs by twofold serial dilution method; assay type: functional; outline: as §1
[4] = system: Pseudomonas aeruginosa; assay: Antibacterial activity against Pseudomonas aeruginosa ATCC 27853 after 24 to 96 hrs by twofold serial dilution method; assay type: functional; outline: as §1
[5] = system: Escherichia coli; assay: Antibacterial activity against Escherichia coli ATCC 25922 after 24 to 96 hrs by twofold serial dilution method; assay type: functional; outline: as §1
[6] = Solubility in 30% DMSO; assay type: physicochemical
[7] = system: Bacillus cereus; assay: Antibacterial activity against Bacillus cereus ATCC 11778 after 24 to 96 hrs by twofold serial dilution method; assay type: functional; outline: as §1
[8] = system: erythrocyte (Homo sapiens); assay: Cytotoxicity against human erythrocytes assessed as induction of hemolysis at 10 uL after 4 hrs

Structure (SMILES) | MIC [1] [mg/L] | MIC [2] [mg/L] | MIC [3] [mg/L] | MIC [4] [mg/L] | MIC [5] [mg/L] | solubility [6] | MIC [7] [mg/L] | Activity [8]
CC(C)C[C@@H]1NC(=O)[C@H](CCCN)NC(=O)[C@H](C(C)C)NC(=O)[C@H](Cc2c[nH]c3ccccc23)NC(=O)[C@H](CC(=O)O)NC(=O)[C@H](CC(N)=O)NC(=O)[C@@H](Cc2ccccc2)NC(=O)[C@H](Cc2c[nH]c3ccccc23)NC(=O)[C@@H]2O[C@H](CNC1=O)[C@@H](OCc1ccccc1)[C@@H]2O | > 64 | > 64 | > 64 | > 64 | > 64 | Insoluble | > 64 | Non-toxic
CC(C)C[C@@H]1NC(=O)[C@H](CCCN)NC(=O)[C@H](C(C)C)NC(=O)[C@H](Cc2c[nH]c3ccccc23)NC(=O)[C@H](CC(=O)O)NC(=O)[C@@H]2O[C@H](CNC(=O)[C@H](Cc3c[nH]c4ccccc34)NC(=O)[C@@H]3CCCN3C(=O)[C@@H](Cc3ccc(O)cc3)NC1=O)[C@@H](OCc1ccccc1)[C@@H]2O | > 64 | > 64 | > 64 | > 64 | > 64 |  | > 64 | Non-toxic
CC(C)C[C@@H]1NC(=O)[C@H](CCCN)NC(=O)[C@H](C(C)C)NC(=O)[C@@H]2O[C@H](CNC(=O)[C@H](CC(N)=O)NC(=O)[C@H](Cc3ccccc3)NC(=O)[C@H](Cc3c[nH]c4ccccc34)NC(=O)[C@@H]3CCCN3C(=O)[C@@H](Cc3ccc(O)cc3)NC1=O)[C@@H](OCc1ccccc1)[C@@H]2O | > 64 | 32 (≈ 24.9 µM) | > 64 | > 64 | > 64 | Insoluble | 64 (≈ 49.9 µM) | Toxic
CC(C)C[C@@H]1NC(=O)[C@H](CCCN)NC(=O)[C@H](C(C)C)NC(=O)[C@H](Cc2c[nH]c3ccccc23)NC(=O)[C@H](CC(=O)O)NC(=O)[C@H](CC(N)=O)NC(=O)[C@H](Cc2ccccc2)NC(=O)[C@H](Cc2c[nH]c3ccccc23)NC(=O)[C@@H]2CCCN2C(=O)[C@@H](Cc2ccc(O)cc2)NC1=O | > 64 | 32 (≈ 24 µM) | 64 (≈ 47.9 µM) | > 64 | > 64 | Insoluble | 32 (≈ 24 µM) | Toxic
CC(C)C[C@@H]1NC(=O)[C@H](CCCN)NC(=O)[C@H](C(C)C)NC(=O)[C@H](Cc2c[nH]c3ccccc23)NC(=O)[C@@H](CC(=O)O)NC(=O)[C@H](CC(N)=O)NC(=O)[C@H](Cc2ccccc2)NC(=O)[C@H](Cc2c[nH]c3ccccc23)NC(=O)[C@@H]2CCCN2C(=O)[C@@H](Cc2ccc(O)cc2)NC1=O | > 64 | > 64 | > 64 | > 64 | > 64 |  | > 64 | 
CC(C)C[C@@H]1NC(=O)[C@H](CCCN)NC(=O)[C@H](C(C)C)NC(=O)[C@@H]2O[C@H](CNC(=O)[C@H](CC(N)=O)NC(=O)[C@@H](Cc3ccccc3)NC(=O)[C@H](Cc3c[nH]c4ccccc34)NC(=O)[C@@H]3CCCN3C(=O)[C@@H](Cc3ccc(O)cc3)NC1=O)[C@@H](OCc1ccccc1)[C@@H]2O | > 64 | > 64 | > 64 | > 64 | > 64 | Insoluble | > 64 | Non-toxic
CC(C)C[C@@H]1NC(=O)[C@H](CCCN)NC(=O)[C@H](C(C)C)NC(=O)[C@H](Cc2c[nH]c3ccccc23)NC(=O)[C@H](CC(=O)O)NC(=O)[C@H](CC(N)=O)NC(=O)[C@@H](Cc2ccccc2)NC(=O)[C@H](Cc2c[nH]c3ccccc23)NC(=O)[C@@H]2CCCN2C(=O)[C@@H](Cc2ccc(O)cc2)NC1=O [LOLOATIN C] | 8 (≈ 5.99 µM) | 8 (≈ 5.99 µM) | 8 (≈ 5.99 µM) | > 64 | > 64 |  | 8 (≈ 5.99 µM) | Toxic
